Measurements: ChEMBL document CHEMBL4715736, “Identification of anticancer agents based on the thieno[2,3-b]pyridine and 1H-pyrazole molecular scaffolds” (2016)

Columns and labels:
Type in all cases: functional
HCT-116 [1] = experiment: Growth inhibition of human HCT-116 cells assessed as cell growth at 0.01 uM incubated for 48 hrs by sulforhodamine B assay relative to control; conditions: read-out: Activity
HCT-15 = experiment: Growth inhibition of human HCT-15 cells assessed as cell growth at 100 uM incubated for 48 hrs by sulforhodamine B assay relative to control; conditions: read-out: Activity
PC-3 [2] = experiment: Growth inhibition of human PC-3 cells incubated for 48 hrs by sulforhodamine B assay; conditions: for CC50: read-out: LC50 (the source's name)
In short: (§1)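 NCI DTP 60-line human tumour panel. Dose-response curves were run only for ligands active in the initial 10 µM screen. GI50 (concentration giving 50% of maximal inhibition of proliferation) and TGI (concentration giving total growth inhibition) were derived from these curves.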

NCI-H522 [3] = experiment: Growth inhibition of human NCI-H522 cells assessed as cell growth at 100 uM incubated for 48 hrs by sulforhodamine B assay relative to control; conditions: read-out: Activity
NCI/ADR-RES = experiment: Growth inhibition of human NCI/ADR-RES cells incubated for 48 hrs by sulforhodamine B assay; conditions: for CC50: read-out: LC50 (the source's name)
In short: (§2)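 NCI60 panel at the NCI Developmental Therapeutics Program. Only compounds active in the 10 µM screen went to dose-response testing. GI50, the concentration giving 50% of maximal inhibition of proliferation, and TGI, the concentration giving total growth inhibition, were derived from the dose-response curves.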

ACHN = experiment: Growth inhibition of human ACHN cells assessed as cell growth at 100 uM incubated for 48 hrs by sulforhodamine B assay relative to control; conditions: read-out: Activity
Hs-578T [4] = experiment: Growth inhibition of human Hs-578T cells assessed as cell growth at 0.1 uM incubated for 48 hrs by sulforhodamine B assay relative to control; conditions: read-out: Activity
KM12 [5] = experiment: Growth inhibition of human KM12 cells assessed as cell growth at 100 uM incubated for 48 hrs by sulforhodamine B assay relative to control; conditions: read-out: Activity
MOLT-4 = experiment: Growth inhibition of human MOLT-4 cells assessed as cell growth at 1 uM incubated for 48 hrs by sulforhodamine B assay relative to control; conditions: read-out: Activity
HCT-116 [6] = experiment: Growth inhibition of human HCT-116 cells assessed as cell growth at 0.1 uM incubated for 48 hrs by sulforhodamine B assay relative to control; conditions: read-out: Activity
SN12C = experiment: Growth inhibition of human SN12C cells assessed as cell growth at 1 uM incubated for 48 hrs by sulforhodamine B assay relative to control; conditions: read-out: Activity
MDA-MB-435 = experiment: Growth inhibition of human MDA-MB-435 cells assessed as cell growth at 1 uM incubated for 48 hrs by sulforhodamine B assay relative to control; conditions: read-out: Activity
Malme-3M = experiment: Growth inhibition of human Malme-3M cells incubated for 48 hrs by sulforhodamine B assay; in short: as §2
NCI-H460 = experiment: Growth inhibition of human NCI-H460 cells assessed as cell growth at 100 uM incubated for 48 hrs by sulforhodamine B assay relative to control; conditions: read-out: Activity
PC-3 [7] = experiment: Growth inhibition of human PC-3 cells assessed as cell growth at 0.1 uM incubated for 48 hrs by sulforhodamine B assay relative to control; conditions: read-out: Activity
K562 = experiment: Growth inhibition of human K562 cells incubated for 48 hrs by sulforhodamine B assay; in short: as §2
UACC-257 = experiment: Growth inhibition of human UACC-257 cells assessed as cell growth at 1 uM incubated for 48 hrs by sulforhodamine B assay relative to control; conditions: read-out: Activity
HT-29 = experiment: Growth inhibition of human HT-29 cells assessed as cell growth at 100 uM incubated for 48 hrs by sulforhodamine B assay relative to control; conditions: read-out: Activity
NCI-H522 [8] = experiment: Growth inhibition of human NCI-H522 cells incubated for 48 hrs by sulforhodamine B assay; in short: as §2
KM12 [9] = experiment: Growth inhibition of human KM12 cells assessed as cell growth at 1 uM incubated for 48 hrs by sulforhodamine B assay relative to control; conditions: read-out: Activity
DU-145 [10] = experiment: Growth inhibition of human DU-145 cells assessed as cell growth at 0.01 uM incubated for 48 hrs by sulforhodamine B assay relative to control; conditions: read-out: Activity
In short: (§3)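 NCI Developmental Therapeutics Program NCI60 panel. Compounds that were active in the 10 µM one-dose screen went on to dose–response testing. Growth at each concentration is expressed relative to untreated control (100%). GI50 (concentration giving 50% of maximal inhibition of proliferation) and TGI (concentration giving total growth inhibition) were derived from the curves.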

CCRF-CEM = experiment: Growth inhibition of human CCRF-CEM cells assessed as cell growth at 0.1 uM incubated for 48 hrs by sulforhodamine B assay relative to control; conditions: read-out: Activity; in short: as §3
OVCAR-3 = experiment: Growth inhibition of human OVCAR-3 cells assessed as cell growth at 100 uM incubated for 48 hrs by sulforhodamine B assay relative to control; conditions: read-out: Activity
SF-268 = experiment: Growth inhibition of human SF-268 cells assessed as cell growth at 0.01 uM incubated for 48 hrs by sulforhodamine B assay relative to control; conditions: read-out: Activity
MDA-MB-231 = experiment: Growth inhibition of human MDA-MB-231 cells assessed as cell growth at 0.01 uM incubated for 48 hrs by sulforhodamine B assay relative to control; conditions: read-out: Activity
M14 = experiment: Growth inhibition of human M14 cells incubated for 48 hrs by sulforhodamine B assay; in short: as §2
HOP-62 = experiment: Growth inhibition of human HOP-62 cells assessed as cell growth at 100 uM incubated for 48 hrs by sulforhodamine B assay relative to control; conditions: read-out: Activity
DU-145 [11] = experiment: Growth inhibition of human DU-145 cells assessed as cell growth at 100 uM incubated for 48 hrs by sulforhodamine B assay relative to control; conditions: read-out: Activity; in short: as §3
SF-295 = experiment: Growth inhibition of human SF-295 cells assessed as cell growth at 0.1 uM incubated for 48 hrs by sulforhodamine B assay relative to control; conditions: read-out: Activity
Hs-578T [12] = experiment: Growth inhibition of human Hs-578T cells assessed as cell growth at 0.01 uM incubated for 48 hrs by sulforhodamine B assay relative to control; conditions: read-out: Activity
HOP-92 = experiment: Growth inhibition of human HOP-92 cells assessed as cell growth at 100 uM incubated for 48 hrs by sulforhodamine B assay relative to control; conditions: read-out: Activity
OVCAR-5 = experiment: Growth inhibition of human OVCAR-5 cells assessed as cell growth at 0.01 uM incubated for 48 hrs by sulforhodamine B assay relative to control; conditions: read-out: Activity
T47D = experiment: Growth inhibition of human T47D cells incubated for 48 hrs by sulforhodamine B assay; conditions: for CC50: read-out: LC50 (the source's name); in short: as §1
MCF7 = experiment: Growth inhibition of human MCF7 cells assessed as cell growth at 100 uM incubated for 48 hrs by sulforhodamine B assay relative to control; conditions: read-out: Activity
786-0 = experiment: Growth inhibition of human 786-0 cells assessed as cell growth at 100 uM incubated for 48 hrs by sulforhodamine B assay relative to control; conditions: read-out: Activity

In the case of `Cc1cc(C)c(NC(=O)c2sc3nc4c(cc3c2N)CN(Cc2ccccc2)CC4)c(C)c1`, the growth at 0.01 µM (HCT-116 [1]) is reported as 93%, the growth at 100 µM (HCT-15) is reported as 4% and the GI50 (PC-3 [2]) is reported as 3.13 µM. For the same molecule, the TGI (PC-3 [2]) was > 100 µM, the CC50 (PC-3 [2]) was > 100 µM and the growth at 100 µM (NCI-H522 [3]) was -29%. The GI50 (NCI/ADR-RES) was 1.64 µM, the TGI (NCI/ADR-RES) was 6.24 µM and the CC50 (NCI/ADR-RES) was > 100 µM. For the same molecule, the growth at 100 µM (ACHN) was 6%, the growth at 0.1 µM (Hs-578T [4]) was 91% and the growth at 100 µM (KM12 [5]) was -9%. The growth at 1 µM (MOLT-4) was 96%, the growth at 0.1 µM (HCT-116 [6]) was 97% and the growth at 1 µM (SN12C) was 92%. For the same molecule, the growth at 1 µM (MDA-MB-435) was 20%, the GI50 (Malme-3M) was 3.44 µM and the LC50 (Malme-3M) was > 100 µM. The TGI (Malme-3M) was 42 µM, the growth at 100 µM (NCI-H460) was -25% and the growth at 0.1 µM (PC-3 [7]) was 93%. For the same molecule, the GI50 (K562) was 0.903 µM, the LC50 (concentration killing 50% of cells) (K562) was > 100 µM and the TGI (K562) was > 100 µM. For the same molecule, the growth at 1 µM (UACC-257) was 80%, the growth at 100 µM (HT-29) was -26% and the GI50 (NCI-H522 [8]) was 1.6 µM. For the same molecule, the LC50 (NCI-H522 [8]) was > 100 µM, the TGI (NCI-H522 [8]) was 6.83 µM and the growth at 1 µM (KM12 [9]) was 87%. The growth at 0.01 µM (DU-145 [10]) was 104%, the growth at 0.1 µM (CCRF-CEM) was 97% and the growth at 100 µM (OVCAR-3) was -47%. The growth at 0.01 µM (SF-268) was 98%, the growth at 0.01 µM (MDA-MB-231) was 100% and the GI50 (M14) was 2.89 µM. For the same molecule, the LC50 (concentration killing 50% of cells) (M14) was > 100 µM, the TGI (M14) was 31.5 µM and the growth at 100 µM (HOP-62) was 7%. For the same molecule, the growth at 100 µM (DU-145 [11]) was -5%, the growth at 0.1 µM (SF-295) was 92% and the growth at 0.01 µM (Hs-578T [12]) was 84%. For the same molecule, the growth at 100 µM (HOP-92) was -7%, the growth at 0.01 µM (OVCAR-5) was 90% and the GI50 (T47D) was 2.62 µM. The TGI (T47D) was > 100 µM, the CC50 (T47D) was > 100 µM and the growth at 100 µM (MCF7) was -8%.
`CN1CCc2nc3sc(C(N)=O)c(N)c3c(-c3cccs3)c2C1` gave a growth at 0.01 µM (HCT-116 [1]) of 100%, a growth at 100 µM (HCT-15) of 6% and a GI50 (PC-3 [2]) of 4.58 µM. The TGI (PC-3 [2]) was > 100 µM, the CC50 (PC-3 [2]) was > 100 µM and the growth at 100 µM (NCI-H522 [3]) was -26%. For the same molecule, the GI50 (NCI/ADR-RES) was 3.69 µM, the TGI (NCI/ADR-RES) was 98.8 µM and the CC50 (NCI/ADR-RES) was > 100 µM. It also gave a growth at 0.1 µM (Hs-578T [4]) of 92%, a growth at 100 µM (KM12 [5]) of 2% and a growth at 1 µM (MOLT-4) of 85%. The growth at 0.1 µM (HCT-116 [6]) was 102%, the growth at 1 µM (SN12C) was 80% and the growth at 1 µM (MDA-MB-435) was 90%. For the same molecule, the GI50 (Malme-3M) was 5.06 µM, the LC50 (Malme-3M) was > 100 µM and the TGI (Malme-3M) was 38.4 µM. The growth at 100 µM (NCI-H460) was 2%, the growth at 0.1 µM (PC-3 [7]) was 110% and the GI50 (K562) was 4.99 µM. For the same molecule, the LC50 (concentration killing 50% of cells) (K562) was > 100 µM, the TGI (K562) was > 100 µM and the growth at 1 µM (UACC-257) was 111%. For the same molecule, the growth at 100 µM (HT-29) was -1%, the GI50 (NCI-H522 [8]) was 2.91 µM and the LC50 (NCI-H522 [8]) was > 100 µM. For the same molecule, the TGI (NCI-H522 [8]) was 17.8 µM, the growth at 1 µM (KM12 [9]) was 82% and the growth at 0.01 µM (DU-145 [10]) was 111%. It also gave a growth at 0.1 µM (CCRF-CEM) of 107%, a growth at 100 µM (OVCAR-3) of -8% and a growth at 0.01 µM (SF-268) of 106%. For the same molecule, the growth at 0.01 µM (MDA-MB-231) was 106%, the GI50 (M14) was 4.19 µM and the LC50 (concentration killing 50% of cells) (M14) was > 100 µM. For the same molecule, the TGI (M14) was 19.4 µM, the growth at 100 µM (HOP-62) was 2% and the growth at 100 µM (DU-145 [11]) was -1%. For the same molecule, the growth at 0.1 µM (SF-295) was 103%, the growth at 0.01 µM (Hs-578T [12]) was 95% and the growth at 100 µM (HOP-92) was -1%. The GI50 (T47D) was 2.81 µM, the TGI (T47D) was > 100 µM and the CC50 (T47D) was > 100 µM. For the same molecule, the growth at 100 µM (MCF7) was 11% and the growth at 100 µM (786-0) was 15%.
